Reference: ChEMBL document CHEMBL2203081 (Bioorg Med Chem Lett, 2012)
The source made the active and inactive calls. No cut-off for these calls is given here.

Key:
[1] = target: T1, Ephrin type-B receptor 3 (Homo sapiens) (UniProt P54753); assay: Inhibition of EPH-B3 assessed as residual activity at 10 uM
T1 sequence (whole entry): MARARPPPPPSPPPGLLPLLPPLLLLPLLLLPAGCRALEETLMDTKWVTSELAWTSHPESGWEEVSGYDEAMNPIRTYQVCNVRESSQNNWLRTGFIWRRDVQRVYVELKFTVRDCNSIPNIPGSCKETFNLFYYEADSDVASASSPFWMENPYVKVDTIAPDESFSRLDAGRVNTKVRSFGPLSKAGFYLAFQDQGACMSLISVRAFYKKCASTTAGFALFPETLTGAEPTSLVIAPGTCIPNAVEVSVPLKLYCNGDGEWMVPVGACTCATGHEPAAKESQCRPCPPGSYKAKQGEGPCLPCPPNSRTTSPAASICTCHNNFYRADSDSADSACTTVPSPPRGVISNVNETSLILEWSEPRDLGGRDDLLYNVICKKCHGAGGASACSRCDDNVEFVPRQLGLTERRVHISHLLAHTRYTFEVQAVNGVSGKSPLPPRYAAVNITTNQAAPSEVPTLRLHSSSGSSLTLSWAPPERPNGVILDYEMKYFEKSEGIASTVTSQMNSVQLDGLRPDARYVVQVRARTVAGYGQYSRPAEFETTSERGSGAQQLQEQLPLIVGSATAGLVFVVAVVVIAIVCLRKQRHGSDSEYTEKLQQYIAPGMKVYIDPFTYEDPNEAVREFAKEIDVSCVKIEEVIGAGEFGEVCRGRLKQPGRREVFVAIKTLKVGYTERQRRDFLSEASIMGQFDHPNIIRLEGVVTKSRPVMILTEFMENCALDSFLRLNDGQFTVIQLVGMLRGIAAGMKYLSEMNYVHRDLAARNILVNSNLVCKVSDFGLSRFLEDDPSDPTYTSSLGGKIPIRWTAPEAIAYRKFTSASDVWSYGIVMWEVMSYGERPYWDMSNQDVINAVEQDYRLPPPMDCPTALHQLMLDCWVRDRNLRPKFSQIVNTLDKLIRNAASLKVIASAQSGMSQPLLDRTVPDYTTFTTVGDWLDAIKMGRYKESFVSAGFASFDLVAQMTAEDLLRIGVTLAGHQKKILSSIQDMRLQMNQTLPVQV
Procedure, shortened: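 Standard radioactivity-based enzymatic kinase assays on a 131-kinase panel run by the Dundee profiling service; residual kinase activity recorded.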

Mus musculus = assay: Inhibition of LRRK2 in mouse assessed as inhibition of Ser935 autophosphorylation in spleen at 100 mg/kg, ip by immunoblot method; format: functional, organism-based; set-up: dose 100 mg/kg
[2] = target: Fibroblast growth factor receptor 1 (Homo sapiens) (UniProt P11362); assay: Inhibition of FGF-R1 assessed as residual activity at 1 uM
Procedure, shortened: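 Radioactivity-based enzymatic activity assay of the named kinase, run as part of a 131-kinase specificity panel at the National Centre for Protein Kinase Profiling (Dundee). Residual activity was read at the stated single inhibitor concentration.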

[3] = target: Tyrosine-protein kinase Lyn (Homo sapiens) (UniProt P07948); assay: Inhibition of LYN assessed as residual activity at 10 uM relative to control
[4] = Inhibition of FLT3 ITD mutant assessed as residual activity at 10 uM relative to control
[5] = target: Leucine-rich repeat serine/threonine-protein kinase 2 (Homo sapiens) (UniProt Q5S007); conditions: 0.01 to 1 uM
[6] = target: Cyclin-dependent kinase 17 (Homo sapiens) (UniProt Q00537); assay: Inhibition of PCTK2 assessed as residual activity at 10 uM relative to control
[7] = target: Tyrosine-protein kinase SYK (Homo sapiens) (UniProt P43405); assay: Inhibition of SYK assessed as residual activity at 10 uM
[8] = target: Serine/threonine-protein kinase 33 (Homo sapiens) (UniProt Q9BYT3); assay: Inhibition of STK33 assessed as residual activity at 10 uM
[9] = target: Phosphorylase b kinase gamma catalytic chain, skeletal muscle/heart isoform (Homo sapiens) (UniProt Q16816); assay: Inhibition of PHKG1 assessed as residual activity at 10 uM relative to control
[10] = target: Ephrin type-A receptor 3 (Homo sapiens) (UniProt P29320); assay: Inhibition of EPHA3 assessed as residual activity at 10 uM relative to control
Procedure, shortened: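 Competition kinase-binding assay (KINOMEscan) across a non-redundant panel of 329 kinases beyond the radiometric panel; residual binding expressed relative to control.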

[11] = target: MAP kinase-activated protein kinase 5 (Homo sapiens) (UniProt Q8IW41); assay: Inhibition of PRAK assessed as residual activity at 1 uM
[12] = target: T2, NUAK family SNF1-like kinase 1 (Homo sapiens) (UniProt O60285); assay: Inhibition of ARK5 assessed as residual activity at 10 uM relative to control
T2 sequence (whole entry): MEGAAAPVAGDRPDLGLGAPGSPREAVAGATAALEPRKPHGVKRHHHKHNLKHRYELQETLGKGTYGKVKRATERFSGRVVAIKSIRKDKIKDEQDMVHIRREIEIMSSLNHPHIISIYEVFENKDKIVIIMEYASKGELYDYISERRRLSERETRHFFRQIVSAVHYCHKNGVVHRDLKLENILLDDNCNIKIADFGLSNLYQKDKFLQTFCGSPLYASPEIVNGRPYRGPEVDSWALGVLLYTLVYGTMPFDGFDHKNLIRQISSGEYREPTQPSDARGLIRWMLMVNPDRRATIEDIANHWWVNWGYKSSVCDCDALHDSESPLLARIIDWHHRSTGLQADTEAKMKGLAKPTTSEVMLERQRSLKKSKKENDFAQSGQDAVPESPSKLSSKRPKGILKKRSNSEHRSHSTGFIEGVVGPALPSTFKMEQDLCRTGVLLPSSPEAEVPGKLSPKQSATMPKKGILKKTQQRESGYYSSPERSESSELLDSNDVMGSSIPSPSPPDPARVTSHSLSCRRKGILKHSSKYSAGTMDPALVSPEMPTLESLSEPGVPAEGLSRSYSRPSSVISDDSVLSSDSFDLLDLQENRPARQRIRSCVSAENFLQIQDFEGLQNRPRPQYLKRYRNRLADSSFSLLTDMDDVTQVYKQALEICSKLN

[13] = target: Homeodomain-interacting protein kinase 4 (Homo sapiens) (UniProt Q8NE63); assay: Inhibition of HIPK4 assessed as residual activity at 10 uM relative to control
[14] = target: Serine/threonine-protein kinase TBK1 (Homo sapiens) (UniProt Q9UHD2); assay: Inhibition of TBK1 assessed as residual activity at 10 uM relative to control
[15] = target: Serine/threonine-protein kinase RIO2 (Homo sapiens) (UniProt Q9BVS4); assay: Inhibition of RIOK2 assessed as residual activity at 10 uM relative to control
Plasma = assay: AUClast in Swiss albino mouse plasma at 10 mg/kg, po; format: ADME, organism-based; set-up: dose 10 mg/kg, route oral, time 0 - last; conditions: in vivo
Procedure, shortened: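 Male Swiss Albino mice, single dose given intravenously (1 mg/kg) or orally (10 mg/kg). Drug measured in plasma and brain, with AUClast taken for each. The brain/plasma ratio is based on AUClast, and oral bioavailability is derived from the IV and PO plasma data.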

MAP kinase-activated protein kinase 5 (Homo sapiens), sequence (Q8IW41 whole entry): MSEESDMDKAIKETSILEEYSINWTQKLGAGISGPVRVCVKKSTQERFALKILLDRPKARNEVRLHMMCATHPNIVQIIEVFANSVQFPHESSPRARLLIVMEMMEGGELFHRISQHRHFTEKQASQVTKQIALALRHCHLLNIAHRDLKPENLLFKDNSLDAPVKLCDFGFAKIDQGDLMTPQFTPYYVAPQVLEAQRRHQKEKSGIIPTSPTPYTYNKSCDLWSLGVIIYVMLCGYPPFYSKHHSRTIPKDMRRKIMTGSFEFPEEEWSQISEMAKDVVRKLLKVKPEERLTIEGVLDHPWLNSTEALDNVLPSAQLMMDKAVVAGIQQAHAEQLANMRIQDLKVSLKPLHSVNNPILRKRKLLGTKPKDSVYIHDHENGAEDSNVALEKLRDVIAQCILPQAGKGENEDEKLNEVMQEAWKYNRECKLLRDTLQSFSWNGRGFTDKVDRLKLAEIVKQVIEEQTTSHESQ
Cyclin-dependent kinase 17 (Homo sapiens), sequence (Q00537 whole entry, looked up): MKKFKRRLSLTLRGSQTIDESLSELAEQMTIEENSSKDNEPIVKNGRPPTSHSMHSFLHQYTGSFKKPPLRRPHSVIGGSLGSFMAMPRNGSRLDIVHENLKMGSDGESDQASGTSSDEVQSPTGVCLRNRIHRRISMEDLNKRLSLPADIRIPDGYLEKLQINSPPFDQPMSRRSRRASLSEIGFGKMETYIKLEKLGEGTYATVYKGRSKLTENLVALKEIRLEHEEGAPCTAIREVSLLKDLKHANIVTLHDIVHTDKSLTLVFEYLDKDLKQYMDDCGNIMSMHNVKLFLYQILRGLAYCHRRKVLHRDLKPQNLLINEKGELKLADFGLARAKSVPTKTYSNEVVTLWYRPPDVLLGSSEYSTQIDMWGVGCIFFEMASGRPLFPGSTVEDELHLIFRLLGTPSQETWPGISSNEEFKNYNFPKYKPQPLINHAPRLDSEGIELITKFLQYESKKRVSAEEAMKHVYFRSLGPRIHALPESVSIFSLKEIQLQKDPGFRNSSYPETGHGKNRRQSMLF
Leucine-rich repeat serine/threonine-protein kinase 2 (Homo sapiens), sequence (Q5S007 whole entry): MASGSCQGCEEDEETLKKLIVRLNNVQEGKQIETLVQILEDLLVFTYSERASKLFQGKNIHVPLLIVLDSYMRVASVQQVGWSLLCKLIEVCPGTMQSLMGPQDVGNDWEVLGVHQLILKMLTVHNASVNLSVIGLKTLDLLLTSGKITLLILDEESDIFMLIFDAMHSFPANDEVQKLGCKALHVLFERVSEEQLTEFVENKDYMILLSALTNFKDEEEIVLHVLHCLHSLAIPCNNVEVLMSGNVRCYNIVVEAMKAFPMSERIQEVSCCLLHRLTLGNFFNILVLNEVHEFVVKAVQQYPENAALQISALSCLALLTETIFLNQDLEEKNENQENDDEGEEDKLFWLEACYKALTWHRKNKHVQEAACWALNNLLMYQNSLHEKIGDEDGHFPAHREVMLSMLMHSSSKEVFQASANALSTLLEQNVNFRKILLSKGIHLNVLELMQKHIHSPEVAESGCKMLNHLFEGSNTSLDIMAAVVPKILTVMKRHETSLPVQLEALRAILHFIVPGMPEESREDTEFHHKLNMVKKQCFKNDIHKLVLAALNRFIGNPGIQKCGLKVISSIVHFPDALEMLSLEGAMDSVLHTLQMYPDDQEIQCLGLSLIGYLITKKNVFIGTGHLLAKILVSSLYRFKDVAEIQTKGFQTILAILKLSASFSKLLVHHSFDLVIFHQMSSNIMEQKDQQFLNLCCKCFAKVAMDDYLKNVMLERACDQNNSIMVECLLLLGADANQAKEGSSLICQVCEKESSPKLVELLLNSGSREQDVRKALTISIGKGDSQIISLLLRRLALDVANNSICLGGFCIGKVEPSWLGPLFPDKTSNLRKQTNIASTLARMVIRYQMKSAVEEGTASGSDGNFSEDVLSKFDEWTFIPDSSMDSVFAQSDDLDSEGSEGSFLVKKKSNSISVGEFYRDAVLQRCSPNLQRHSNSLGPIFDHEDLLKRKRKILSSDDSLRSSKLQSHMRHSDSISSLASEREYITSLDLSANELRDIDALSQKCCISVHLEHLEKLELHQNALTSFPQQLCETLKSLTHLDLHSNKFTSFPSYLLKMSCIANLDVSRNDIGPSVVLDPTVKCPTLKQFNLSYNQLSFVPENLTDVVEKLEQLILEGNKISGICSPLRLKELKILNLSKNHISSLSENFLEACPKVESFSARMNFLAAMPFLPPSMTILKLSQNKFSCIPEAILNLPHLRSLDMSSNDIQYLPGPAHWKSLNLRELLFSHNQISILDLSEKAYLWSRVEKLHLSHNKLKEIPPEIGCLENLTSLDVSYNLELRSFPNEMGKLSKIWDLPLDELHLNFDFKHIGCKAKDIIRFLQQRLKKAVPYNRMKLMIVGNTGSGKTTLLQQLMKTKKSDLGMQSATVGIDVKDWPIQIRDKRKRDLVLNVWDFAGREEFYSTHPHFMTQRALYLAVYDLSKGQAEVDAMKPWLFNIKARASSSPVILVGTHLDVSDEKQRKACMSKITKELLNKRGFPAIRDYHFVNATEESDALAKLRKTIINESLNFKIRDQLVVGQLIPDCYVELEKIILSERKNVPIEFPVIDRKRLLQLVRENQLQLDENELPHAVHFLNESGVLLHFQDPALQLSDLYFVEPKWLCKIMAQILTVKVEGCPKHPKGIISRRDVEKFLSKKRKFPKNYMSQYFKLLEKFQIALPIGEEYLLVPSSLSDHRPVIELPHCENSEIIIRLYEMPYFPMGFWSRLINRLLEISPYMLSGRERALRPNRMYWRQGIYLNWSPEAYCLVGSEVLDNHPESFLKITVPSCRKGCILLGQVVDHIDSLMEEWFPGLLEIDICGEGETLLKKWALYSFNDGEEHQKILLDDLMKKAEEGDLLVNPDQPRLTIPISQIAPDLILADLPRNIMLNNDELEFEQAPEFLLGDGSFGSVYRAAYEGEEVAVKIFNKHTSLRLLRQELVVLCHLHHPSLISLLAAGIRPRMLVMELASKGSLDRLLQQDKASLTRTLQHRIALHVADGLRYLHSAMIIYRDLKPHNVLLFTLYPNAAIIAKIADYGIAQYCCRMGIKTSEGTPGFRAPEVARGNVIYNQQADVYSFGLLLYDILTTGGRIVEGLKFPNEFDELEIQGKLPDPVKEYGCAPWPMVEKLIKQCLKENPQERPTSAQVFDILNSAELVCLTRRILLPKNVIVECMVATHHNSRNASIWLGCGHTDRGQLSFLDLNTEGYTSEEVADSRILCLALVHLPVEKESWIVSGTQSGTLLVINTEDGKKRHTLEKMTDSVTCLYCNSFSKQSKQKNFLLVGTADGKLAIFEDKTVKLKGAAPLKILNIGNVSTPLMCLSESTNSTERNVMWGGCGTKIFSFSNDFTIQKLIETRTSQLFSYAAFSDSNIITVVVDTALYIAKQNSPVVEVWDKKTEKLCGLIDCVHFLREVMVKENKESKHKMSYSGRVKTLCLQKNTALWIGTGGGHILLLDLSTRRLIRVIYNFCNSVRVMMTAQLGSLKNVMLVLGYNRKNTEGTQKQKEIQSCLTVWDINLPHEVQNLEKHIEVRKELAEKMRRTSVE
Serine/threonine-protein kinase 33 (Homo sapiens), sequence (Q9BYT3 whole entry, looked up, canonical isoform): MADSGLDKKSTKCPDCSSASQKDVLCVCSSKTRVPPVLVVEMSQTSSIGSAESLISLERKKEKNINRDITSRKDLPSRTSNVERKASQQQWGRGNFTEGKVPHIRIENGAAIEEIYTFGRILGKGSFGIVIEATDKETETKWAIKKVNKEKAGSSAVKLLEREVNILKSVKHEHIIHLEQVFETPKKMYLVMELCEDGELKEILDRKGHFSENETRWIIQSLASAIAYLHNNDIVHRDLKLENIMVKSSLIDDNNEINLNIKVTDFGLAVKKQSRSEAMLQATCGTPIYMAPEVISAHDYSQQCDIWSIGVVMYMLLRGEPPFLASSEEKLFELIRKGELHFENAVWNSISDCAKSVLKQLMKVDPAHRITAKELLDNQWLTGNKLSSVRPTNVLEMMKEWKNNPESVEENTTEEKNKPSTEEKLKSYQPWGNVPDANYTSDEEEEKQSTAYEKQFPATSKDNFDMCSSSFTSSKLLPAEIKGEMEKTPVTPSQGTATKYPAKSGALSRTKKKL
Serine/threonine-protein kinase RIO2 (Homo sapiens), sequence (Q9BVS4 whole entry, looked up): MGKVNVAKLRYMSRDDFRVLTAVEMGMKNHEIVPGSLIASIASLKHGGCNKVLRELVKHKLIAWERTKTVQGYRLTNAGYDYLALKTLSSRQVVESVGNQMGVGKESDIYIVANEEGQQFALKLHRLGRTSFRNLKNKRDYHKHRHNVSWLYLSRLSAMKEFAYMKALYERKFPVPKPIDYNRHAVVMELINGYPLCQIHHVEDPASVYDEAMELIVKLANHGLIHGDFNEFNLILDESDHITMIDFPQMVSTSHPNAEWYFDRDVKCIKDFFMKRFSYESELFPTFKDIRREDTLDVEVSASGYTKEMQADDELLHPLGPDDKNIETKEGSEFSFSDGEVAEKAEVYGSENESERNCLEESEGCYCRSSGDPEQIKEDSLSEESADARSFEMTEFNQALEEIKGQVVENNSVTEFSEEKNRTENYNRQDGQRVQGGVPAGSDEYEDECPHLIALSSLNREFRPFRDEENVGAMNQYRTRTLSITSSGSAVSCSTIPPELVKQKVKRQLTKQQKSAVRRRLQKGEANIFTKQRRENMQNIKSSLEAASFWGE
Phosphorylase b kinase gamma catalytic chain, skeletal muscle/heart isoform (Homo sapiens), sequence (Q16816 whole entry, looked up, canonical isoform): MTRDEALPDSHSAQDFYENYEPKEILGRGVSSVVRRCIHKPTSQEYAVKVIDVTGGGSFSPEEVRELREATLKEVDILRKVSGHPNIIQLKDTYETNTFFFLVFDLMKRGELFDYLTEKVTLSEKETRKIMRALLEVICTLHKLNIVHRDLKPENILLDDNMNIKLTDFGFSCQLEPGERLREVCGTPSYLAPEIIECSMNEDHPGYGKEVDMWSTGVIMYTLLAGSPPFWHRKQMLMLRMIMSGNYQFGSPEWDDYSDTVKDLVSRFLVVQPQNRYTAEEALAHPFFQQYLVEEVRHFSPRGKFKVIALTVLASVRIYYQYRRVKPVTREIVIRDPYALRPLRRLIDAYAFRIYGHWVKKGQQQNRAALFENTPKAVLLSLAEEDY

What does the source list for `O=C(Nc1cccnc1)c1cc(-c2ccnc(F)c2)ccc1OCc1ccccc1`?
Activity [1]: 113%; inhibition (Mus musculus): Active; Activity [2]: 110%; Activity [3]: 73%; Activity [4]: 16%; inhibition [5]: Active; Activity [6]: 75%; Activity [7]: 125%; Activity [8]: 56%; Activity [9]: 80%; Activity [10]: 61%; Activity [11]: 109%; Activity [12]: 50%; Activity [13]: 80%; Activity [14]: 68%; Activity [15]: 41%; AUClast (Plasma): 635.3 ng·h/mL
